# In article PMC2219267 (The Journal of General Physiology, 1996):
# Assays:
# band 3 [1] = biological target: T1, band 3 (Homo sapiens, UniProt P02730); test: 36Cl exchange flux inhibition in red blood cells, Dixon plots; format: cell-based
# T1 sequence (P02730 1-911): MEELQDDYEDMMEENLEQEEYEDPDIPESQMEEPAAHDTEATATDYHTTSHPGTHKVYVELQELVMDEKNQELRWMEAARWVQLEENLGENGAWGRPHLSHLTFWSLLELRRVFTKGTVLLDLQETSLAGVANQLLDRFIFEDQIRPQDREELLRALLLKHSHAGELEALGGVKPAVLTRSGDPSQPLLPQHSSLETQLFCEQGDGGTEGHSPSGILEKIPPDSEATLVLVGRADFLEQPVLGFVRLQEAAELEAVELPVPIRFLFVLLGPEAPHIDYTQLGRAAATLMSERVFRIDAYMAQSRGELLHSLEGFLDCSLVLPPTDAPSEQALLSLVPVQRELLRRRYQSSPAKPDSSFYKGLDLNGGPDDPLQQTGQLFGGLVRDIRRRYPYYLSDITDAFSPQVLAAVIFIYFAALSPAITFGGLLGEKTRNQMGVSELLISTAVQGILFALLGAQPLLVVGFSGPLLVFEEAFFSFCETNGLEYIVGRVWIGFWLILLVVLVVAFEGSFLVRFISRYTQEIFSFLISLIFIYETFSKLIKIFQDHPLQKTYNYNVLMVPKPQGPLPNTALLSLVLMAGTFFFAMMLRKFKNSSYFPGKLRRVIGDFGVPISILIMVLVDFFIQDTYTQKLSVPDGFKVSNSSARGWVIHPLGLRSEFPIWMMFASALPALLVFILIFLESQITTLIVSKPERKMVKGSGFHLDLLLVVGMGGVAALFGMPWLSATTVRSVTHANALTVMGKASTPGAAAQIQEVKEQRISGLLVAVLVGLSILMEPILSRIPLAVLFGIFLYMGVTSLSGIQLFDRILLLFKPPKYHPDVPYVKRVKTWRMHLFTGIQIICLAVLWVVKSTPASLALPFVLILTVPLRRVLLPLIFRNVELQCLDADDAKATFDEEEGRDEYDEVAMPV
# band 3 [2] = biological target: T1, band 3; test: 125I iodide influx into red blood cells; format: cell-based
# Outline: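 Heparinised human blood was washed three times in 150 KH (150 mM KCl, 24 mM sucrose, 20 mM Hepes, pH 7.2 at 0°C), with white cells aspirated, then held at 50% hematocrit. DIDS-treated cells received a 2 mM DIDS stock. Media mixed sucrose, KCl and KI with 5 mM buffer. Above pHo 11, cells were nystatin-loaded to 300 mM Cl-, and CAPS-buffered media were used.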
smiles,measurement,setting,value
"O=S(=O)(O)CCCNC1CCCCC1 [CAPS, 3-[cyclohexylamino]-l-propanesulfonic acid]",effect of buffer on anion transport or on KoI,"band 3 [1]; pHo ~12, compared with data obtained without buffer",does not show any inhibitory effects
"O=S(=O)(O)c1cc(N=C=S)ccc1C=Cc1ccc(N=C=S)cc1S(=O)(=O)O [DIDS, 4,4'-diisothiocyano-stilbene-2,2'-disulfonate]",I- influx in DIDS-treated cells as % of value in control cells,band 3 [2]; all pH except 11.5,less than 10%
same,DIDS-insensitive I- flux as % of control flux,"band 3 [2]; pH 11.5, very scattered values",up to 25%
O=C(O)CC(O)(CC(=O)O)C(=O)O [citrate],type of inhibition of Cl- flux (Lineweaver-Burk plot),"band 3 [1]; 24 mM citrate, pHo 6.8, sucrose replacing Cl-",mixed inhibition
same,y intercept of Dixon slope vs 1/[Clo] (citrate),band 3 [1]; pHo 6.8,0.00017 kg Hb·s·mmol-1·mM-1
same,y intercept of Dixon slope vs 1/[Clo] (citrate),band 3 [1]; pHo 8.0,0.0001 kg Hb·s·mmol-1·mM-1
